Data set [1] deals with Plasmodium falciparum. The data set can be described thus: Antiplasmodial activity against chloroquine-sensitive Plasmodium falciparum 3D7 assessed as inhibition of schizont stage parasite growth at 526 nM after 24 hrs by [3H]hypoxanthine incorporation assay. Type of data set: functional. Particulars: read-out: GI. In a few lines:
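P. falciparum 3D7 is synchronized with sorbitol. […] Cells are washed four times, then labelled with [3H]hypoxanthine for 24 h. Growth is given as % of untreated control for each stage, in triplicate.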

For data set [2], the system named is Plasmodium falciparum. The experiment in a line: Upregulation of glutathione synthetase mRNA level in Plasmodium falciparum 3D7 trophozoites at 126 nM after 18 hrs by RT-qPCR analysis relative to untreated control. In kind it is functional. In a few lines: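 Synchronized 3D7 trophozoites in RPMI/Albumax culture at 37°C under 3% O2, 3% CO2 were exposed 12, 15 or 18 h, then harvested by 0.02% saponin lysis. RNA was reverse-transcribed and analyzed by real-time PCR in quadruplicate. Quantification used ΔΔCT with 18S rRNA reference (LDH also checked), expressed as % of untreated control.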

Data set [3] relates to Plasmodium berghei. The data set can be described thus: Antimalarial activity against Plasmodium berghei infected in mouse assessed as reduction in parasite load at 10 mg/kg for 4 days treated postinfection measured on day 9. In kind it is functional. Also noted: scale not given: the % may be the effect or the level left. An outline of the steps:
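Murine P. berghei model; compound given subcutaneously at 10 mg/kg for 4 days postinfection; parasitemia compared with untreated controls (n = 13 per group) on days 4, 7 and 9; significance by Fisher's exact test.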

Data set [4] has as its system A549. The data set can be described thus: Effect on glutathione S-transferase expression in human A549 cells assessed as transcript level at 5 nM after 24 hrs by RT-qPCR analysis relative to untreated control. Particulars: in the assay text read “5 µM” for “5 nM”. Type of data set: functional. An outline of the steps:
(§1)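 A549 cells are seeded at 2.5 × 10^5 per 25-cm2 well. At 40–45% confluence they are treated for 24 h with 166 or 662 μM, 158 or 315 μM, or 5 or 24 μM compound; controls receive <5% DMSO. Total RNA is DNase-treated and qRT-PCR is run in quadruplicate. Values are normalized to GAPDH and given as % of untreated control.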

The test system of data set [5] is A549. The data set can be described thus: Effect on glutathione reductase expression in human A549 cells assessed as transcript level at 5 nM after 24 hrs by RT-qPCR analysis relative to untreated control. In kind it is functional. The conditions noted are these: in the assay text read “5 µM” for “5 nM”. An outline of the steps: as §1
Data set [6] deals with A549. The data set can be described thus: Cytotoxicity against human A549 cells after 24 hrs by Trypan blue assay. Particulars: a549, 24 h.
The test system of data set [7] is A549. The experiment in a line: Inhibition of glutathione peroxidase in human A549 cells assessed as enzyme activity at 24 µM after 24 hrs relative to untreated control. On the set-up: scale not given: the % may be the effect or the level left.
In data set [8] the test system is A549. The experiment in a line: Inhibition of glutathione S-transferase in human A549 cells assessed as enzyme activity at 24 µM after 24 hrs relative to untreated control. Also noted: scale not given: the % may be the effect or the level left.
The subject of data set [9] is Plasmodium falciparum. The experiment in a line: Antiplasmodial activity against chloroquine-resistant Plasmodium falciparum K1 in presence of artemether. Type of data set: functional.
The test system of data set [10] is Plasmodium falciparum. The experiment in a line: Antiplasmodial activity against chloroquine-resistant Plasmodium falciparum K1 in presence of mefloquine. In kind it is functional.
Data set [11] deals with A549. The data set can be described thus: Effect on thioredoxin reductase expression in human A549 cells assessed as transcript level at 166 nM after 24 hrs by RT-qPCR analysis relative to untreated control. Type of data set: functional. The conditions noted are these: in the assay text read “166 uM” for “166 nM”. An outline of the steps: as §1
The test system of data set [12] is A549. The experiment in a line: Effect on glutathione reductase expression in human A549 cells assessed as transcript level at 662 nM after 24 hrs by RT-qPCR analysis relative to untreated control. Type of data set: functional. The conditions noted are these: in the assay text read “662 µM” for “662 nM”. In a few lines: as §1
Data set [13] concerns the target T1, Glutathione reductase, mitochondrial (Homo sapiens) (UniProt P00390).
T1 sequence (whole entry): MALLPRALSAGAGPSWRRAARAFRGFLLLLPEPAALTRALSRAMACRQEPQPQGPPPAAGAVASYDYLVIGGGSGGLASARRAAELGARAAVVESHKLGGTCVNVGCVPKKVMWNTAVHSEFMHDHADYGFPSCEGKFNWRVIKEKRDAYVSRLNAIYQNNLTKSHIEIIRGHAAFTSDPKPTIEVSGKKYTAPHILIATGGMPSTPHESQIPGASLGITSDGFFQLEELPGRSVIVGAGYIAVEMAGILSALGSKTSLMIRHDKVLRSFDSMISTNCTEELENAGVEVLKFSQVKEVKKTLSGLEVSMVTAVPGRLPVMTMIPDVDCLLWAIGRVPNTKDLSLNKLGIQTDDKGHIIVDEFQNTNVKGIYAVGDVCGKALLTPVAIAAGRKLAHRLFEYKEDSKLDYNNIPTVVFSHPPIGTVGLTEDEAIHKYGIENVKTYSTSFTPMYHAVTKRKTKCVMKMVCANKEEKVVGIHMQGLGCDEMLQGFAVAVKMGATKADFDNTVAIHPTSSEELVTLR
The experiment in a line: Inhibition of glutathione reductase in human A549 cells assessed as enzyme activity at 166 µM after 24 hrs relative to untreated control. Also noted: scale not given: the % may be the effect or the level left.

Data set [14] concerns the target T2, Thioredoxin reductase (Homo sapiens, UniProt Q16881+Q9NNW7+Q86VQ6). The data set can be described thus: Inhibition of thioredoxin reductase in human A549 cells assessed as enzyme activity at 166 µM after 24 hrs by DTNB assay relative to untreated control. Also noted: scale not given: the % may be the effect or the level left.
Data set [15] deals with T2, Thioredoxin reductase. The experiment in a line: Inhibition of thioredoxin reductase in human A549 cells assessed as enzyme activity at 662 µM after 24 hrs by DTNB assay relative to untreated control. On the set-up: scale not given: the % may be the effect or the level left.
Data set [16] has as its system A549. The experiment in a line: Effect on glutathione reductase expression in human A549 cells assessed as transcript level at 315 nM after 24 hrs by RT-qPCR analysis relative to untreated control. In kind it is functional. Particulars: in the assay text read “315 µM” for “315 nM”. In a few lines: as §1
Data set [17] has as its target T1, Glutathione reductase, mitochondrial (Homo sapiens). The data set can be described thus: Inhibition of glutathione reductase in human A549 cells assessed as enzyme activity at 158 µM after 24 hrs relative to untreated control. On the set-up: scale not given: the % may be the effect or the level left.
Data set [18] deals with A549. The experiment in a line: Inhibition of glutathione peroxidase in human A549 cells assessed as enzyme activity at 158 µM after 24 hrs relative to untreated control. On the set-up: scale not given: the % may be the effect or the level left.
The test system of data set [19] is A549. The data set can be described thus: Inhibition of glutathione peroxidase in human A549 cells assessed as enzyme activity at 315 µM after 24 hrs relative to untreated control. On the set-up: scale not given: the % may be the effect or the level left.
The target in data set [20] is T2, Thioredoxin reductase. The data set can be described thus: Inhibition of thioredoxin reductase in human A549 cells assessed as enzyme activity at 158 µM after 24 hrs by DTNB assay relative to untreated control. Also noted: scale not given: the % may be the effect or the level left.

With `O=c1oc2c(O)c(O)c(O)c3c(=O)oc4c(O)c(O)c(O)c1c4c23` [CORULEOELLAGIC ACID], the inhibition of growth at 0.526 µM in [1] turned out to be 39%. Further, the Activity was 128% in [2]; 50% in data set [3]; 68% in data set [4]; 77% in data set [5]; “Non-toxic” in data set [6]; 78% in [7]. Further, in [8], the Activity was 106%.

With `O=c1oc2c(O)c(O)cc3c(=O)oc4c(O)c(O)cc1c4c23` [ELLAGIC ACID], the FIC50 in data set [9] and in data set [10] was 1 in each case. In addition, the Activity in data set [11] is 115%; in [12], 125%; in [13], 87%; in data set [14] it was 82%; in data set [15], 77%.

For the compound `O=c1oc2c(O)c(O)c(O)c3c(=O)oc4c(O)c(O)cc1c4c23` [FLAVELLAGIC ACID], the Activity in data set [16] was determined as 70%; in data set [17] it was 87%; in data set [18], 122%; in data set [19], 112%; in data set [20], 91%.

The values are drawn from ChEMBL document CHEMBL1687720 (Antimicrob Agents Chemother, 2009).
